Measurements published in PMC5844832 (Bioorganic & medicinal chemistry, 2017).
Each block holds one molecule with its values, some of them ahead of it. *: point of attachment. FITC = O=C1OC2(c3ccc(O)cc3Oc3cc(O)ccc32)c2ccc(NC(=S)*)cc21; βAla = NCCC(=O)O

Columns and labels:
Petit-LUBAC = biological target: T1, Petit-LUBAC (Homo sapiens, UniProt Q96EP0+Q9BYM8); assay: Native gel shift assay; type: binding; conditions: 2.5 μM FITC peptide, 50 μg/mL protein, 1 h 37 °C, hrCNE
T1 sequence (Q96EP0 474-1072): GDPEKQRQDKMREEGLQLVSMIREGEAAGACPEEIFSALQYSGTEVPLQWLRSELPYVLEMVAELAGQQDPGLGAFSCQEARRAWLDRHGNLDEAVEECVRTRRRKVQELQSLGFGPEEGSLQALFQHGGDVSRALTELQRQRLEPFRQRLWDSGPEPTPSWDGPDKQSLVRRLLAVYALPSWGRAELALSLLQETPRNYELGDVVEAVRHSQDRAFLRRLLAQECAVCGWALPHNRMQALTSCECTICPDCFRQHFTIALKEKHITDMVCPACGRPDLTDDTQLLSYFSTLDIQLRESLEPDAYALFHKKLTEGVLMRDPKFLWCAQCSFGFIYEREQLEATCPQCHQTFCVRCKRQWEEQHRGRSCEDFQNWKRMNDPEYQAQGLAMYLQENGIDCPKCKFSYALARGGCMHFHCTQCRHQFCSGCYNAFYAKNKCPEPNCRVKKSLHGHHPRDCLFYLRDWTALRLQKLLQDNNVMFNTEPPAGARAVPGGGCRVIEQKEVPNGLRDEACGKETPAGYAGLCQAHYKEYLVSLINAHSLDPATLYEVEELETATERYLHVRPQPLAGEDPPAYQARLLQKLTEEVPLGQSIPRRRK
T1 sequence (Q9BYM8 1-191): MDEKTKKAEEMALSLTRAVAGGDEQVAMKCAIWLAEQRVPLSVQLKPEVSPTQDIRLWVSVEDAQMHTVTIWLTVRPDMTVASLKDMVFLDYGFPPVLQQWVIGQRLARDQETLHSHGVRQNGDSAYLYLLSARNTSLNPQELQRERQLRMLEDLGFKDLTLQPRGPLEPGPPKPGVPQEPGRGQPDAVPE
Summary of the method: (§1)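 Recombinant protein, expressed in Rosetta (DE3) E. coli, was mixed at 50 μg/mL with 2.5 μM FITC-peptide in 1X ubiquitylation buffer, with or without 20 μM unlabelled peptide competitor. Mixtures were incubated 1 h at 37 °C and resolved on 5% acrylamide native gels (bis-Tris, pH 7.0; Tricine/imidazole/deoxycholate cathode buffer) at […] for 4–5 h at 4 °C. Fluorescent bands were imaged, with protein-only lanes as controls.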

HOIP-UBA = biological target: T2, HOIP-UBA (Homo sapiens, UniProt Q96EP0); assay: Native gel shift assay; type: binding; conditions: 2.5 μM FITC peptide, 50 μg/mL protein, 1 h 37 °C, hrCNE
T2 sequence (Q96EP0 480-636): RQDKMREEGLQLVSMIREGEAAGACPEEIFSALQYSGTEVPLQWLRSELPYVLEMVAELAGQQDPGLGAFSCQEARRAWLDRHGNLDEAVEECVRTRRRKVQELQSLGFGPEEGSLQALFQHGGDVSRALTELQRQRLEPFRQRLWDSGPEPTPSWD

HOIL-UBL = biological target: T3, HOIL-UBL (Homo sapiens, UniProt Q9BYM8); assay: Native gel shift assay; type: binding; conditions: 2.5 μM FITC peptide, 50 μg/mL protein, 1 h 37 °C, hrCNE
T3 sequence (Q9BYM8 37-128): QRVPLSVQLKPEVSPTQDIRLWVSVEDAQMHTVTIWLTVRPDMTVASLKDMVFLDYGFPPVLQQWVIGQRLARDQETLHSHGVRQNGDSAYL
Summary of the method: as §1

GST-HOIP-UBA = biological target: T4, GST-HOIP-UBA (human, UniProt Q96EP0 480-636); assay: SPR
T4 sequence: T2 sequence (Q96EP0 480-636)

His6-HOIL-UBL = biological target: T5, His6-HOIL-UBL (human, UniProt Q9BYM8-1 37-137); assay: SPR
T5 sequence: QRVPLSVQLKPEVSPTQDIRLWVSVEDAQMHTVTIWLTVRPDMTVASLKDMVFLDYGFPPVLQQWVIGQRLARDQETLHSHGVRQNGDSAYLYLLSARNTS

[1] = biological target: T6, HOIP residues 474-1072 (the HOIP chain of Petit-LUBAC) (human, UniProt Q96EP0 474-1072); assay: native gel or EMSA
T6 sequence (looked up): T1 sequence (Q96EP0 474-1072)

[2] = biological target: T7, Petit-LUBAC (truncated sub-complex of LUBAC: HOIL-1L 1-191 and HOIP 474-1072) (human, UniProt Q9BYM8-1 1-191; Q96EP0 474-1072); assay: native gel or EMSA
T7 sequence (looked up) 1: T1 sequence (Q9BYM8 1-191)
T7 sequence (looked up) 2: T1 sequence (Q96EP0 474-1072)

Gel shift of FITC-labelled peptide with Petit-LUBAC (Petit-LUBAC): higher shifted molecular weight
Gel shift of FITC-labelled peptide with HOIL-UBL (HOIL-UBL): no shift was observed
Molecule: 1: unstapled peptide based on 22-amino acid region of HOIP-UBA (residues 606-627) ({Ac-βAla}-SRALTELQRQRLEPFRQRLWDS-NH2) [Compound 1]
Gel shift of FITC-labelled peptide with HOIP-UBA (HOIP-UBA): a shift similar to the one observed with Petit-LUBAC was observed

Kd (GST-HOIP-UBA): 81.4 µM
Kd (His6-HOIL-UBL): 97.3 µM
Molecule: {Ac-βAla}-SRALTELQRQRLEGFRQRLWDS-NH2 (peptide, UniProt Q96EP0 606-627, looked up) [P2G WT (5), unstapled HOIP peptide with proline-to-glycine substitution]

Kd (GST-HOIP-UBA): 4.28 µM
B1: N-P2G (6), N-stapled P2G HOIP peptide (peptide)
chain: SRALTELQRQRLEGFRQRLWDS
modifications: N-terminal β-alanine; N-terminal acetyl; hydrocarbon staple between two cross-linking amino acids in the N-terminal (α8) helix

binding result [1]: binds
B2: HOIL-1L residues 1-191 (the HOIL chain of Petit-LUBAC) (domain or fragment, human, UniProt Q9BYM8-1 1-191, looked up)
chain: T1 sequence (Q9BYM8 1-191)

binding result [2]: binds
Molecule: {FITC-βAla}-SRALTELQRQRLEPFRQRLWDS-NH2 (peptide, UniProt Q96EP0 606-627, looked up) [FITC labeled HOIP WT (1) peptide]
